The results in this text go back to ChEMBL document CHEMBL5257161, “Mycobacterium tuberculosis CitA activity is modulated by cysteine oxidation and pyruvate binding” (RSC Med Chem, 2023).

In assay [1] the test system is Mycobacterium tuberculosis. Put plainly: Binding affinity to Mycobacterium tuberculosis CitA R149E mutant expressed in Escherichia coli cells assessed as change in melting temperature by thermal shift assay. Summed up:
(§1)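 Thermal shift used 25 μM purified protein in 50 mM Tris pH 8.0 with 2 mM ligand (sodium pyruvate, OAA, or both), plus Protein Thermal Shift dye at 2X final. ΔTm was taken from the melt-curve derivative relative to protein without ligand.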

Assay [2] deals with Mycobacterium tuberculosis. Put plainly: Binding affinity to Mycobacterium tuberculosis CitA R149E mutant expressed in Escherichia coli cells assessed as change in melting temperature in presence of pyruvate by thermal shift assay. The essentials:
as §1

Assay [3] has as its system Mycobacterium tuberculosis. As to the kind of experiment: Binding affinity to Mycobacterium tuberculosis CitA R153ZM mutant expressed in Escherichia coli cells assessed as change in melting temperature by thermal shift assay. The essentials:
as §1

In assay [4] the test system is Mycobacterium tuberculosis. As to the kind of experiment: Binding affinity to Mycobacterium tuberculosis CitA R153ZM mutant expressed in Escherichia coli cells assessed as change in melting temperature in presence of pyruvate by thermal shift assay. Summed up: as §1
Assay [5] concerns Mycobacterium tuberculosis. As to the kind of experiment: Binding affinity to Mycobacterium tuberculosis CitA R149E mutant expressed in Escherichia coli cells assessed as apparent Km by Michaelis-Menten analysis. The essentials:
(§2)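 His-tagged CitA (wild type or variant) was expressed in E. coli, purified by cobalt affinity and size exclusion, then dialysed against 20 mM Tris pH 8.0. Activity was measured by DTNB (300 μM) thiol detection of released CoA at 412 nm, with OAA and AcCoA substrates and 10 nM enzyme, in 50 mM Tris pH 8.0 at 25 °C. A no-enzyme control was run. Triplicate runs were fitted to Michaelis–Menten.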

Assay [6] concerns Mycobacterium tuberculosis. As to the kind of experiment: Binding affinity to Mycobacterium tuberculosis CitA R153M mutant expressed in Escherichia coli cells assessed as apparent Km by Michaelis-Menten analysis. The essentials:
as §2

The subject of assay [7] is Mycobacterium tuberculosis. As to the kind of experiment: Binding affinity to Mycobacterium tuberculosis CitA R149E mutant expressed in Escherichia coli cells assessed as Vmax by Michaelis-Menten analysis. The essentials:
as §2

Assay [8] deals with Mycobacterium tuberculosis. Put plainly: Binding affinity to Mycobacterium tuberculosis CitA R153M mutant expressed in Escherichia coli cells assessed as Vmax by Michaelis-Menten analysis. The essentials: as §2
For assay [9], the system named is Mycobacterium tuberculosis. Put plainly: Binding affinity to Mycobacterium tuberculosis CitA R149E mutant expressed in Escherichia coli cells assessed as catalytic constant by Michaelis-Menten analysis. The essentials:
as §2

Assay [10] concerns Mycobacterium tuberculosis. Put plainly: Binding affinity to Mycobacterium tuberculosis CitA R153M mutant expressed in Escherichia coli cells assessed as catalytic constant by Michaelis-Menten analysis. The essentials: as §2
In assay [11] the test system is Mycobacterium tuberculosis. Put plainly: Binding affinity to Mycobacterium tuberculosis CitA R149E mutant expressed in Escherichia coli cells assessed as Kcat/Km by Michaelis-Menten analysis. Summed up:
as §2

In assay [12] the test system is Mycobacterium tuberculosis. Put plainly: Binding affinity to Mycobacterium tuberculosis CitA R153M mutant expressed in Escherichia coli cells assessed as Kcat/Km by Michaelis-Menten analysis. The essentials:
as §2

Assay [13] relates to Mycobacterium tuberculosis. Put plainly: Binding affinity to Mycobacterium tuberculosis CitA R149E mutant expressed in Escherichia coli cells assessed as change in melting temperature in presence of oxaloacetate by thermal shift assay. The essentials: as §1
Assay [14] has as its system Mycobacterium tuberculosis. Put plainly: Binding affinity to Mycobacterium tuberculosis CitA R153ZM mutant expressed in Escherichia coli cells assessed as change in melting temperature in presence of oxaloacetate by thermal shift assay. The essentials: as §1

On to `O=C(O)CC(=O)C(=O)O`, for which the thermal shift (ΔTm) was determined as 10.8 °C in assay [1], 10.7 °C in assay [2], 14.3 °C in [3] and 14.3 °C in assay [4]. Further, the Km in assay [5] was 11.7 µM; in [6], 3.2 µM. Also, the maximal velocity (Vmax) worked out at 2.8 µM/min in assay [7] and 2 µM/min in assay [8]. In addition, the kcat came out at 4.68 s⁻¹ in assay [9] and 3.3 s⁻¹ in assay [10]. In addition, the values for the kcat/Km in [11] and in assay [12] were 400000 M⁻¹ s⁻¹ and 1.05e+06 M⁻¹ s⁻¹, respectively.

Take `CC(=O)C(=O)O`: the shift in melting temperature (ΔTm) in assay [1] is 0.47 °C; in assay [13] it was 10.7 °C; in assay [3], 0.51 °C; in assay [14], 14.3 °C.
